Screens as filed in PubChem BioAssay.
KCNQ1 inh: blocks the human KCNQ1 potassium channel; P51787; CHO-K1 KCNQ1, FluxOR thallium flux fluorescence; active compounds read high; B-score at 10 µM; 1.3% of 310,000 active;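 active = compounds whose thallium flux B-score, printed positive for inhibition, exceeds three library SD while starting fluorescence stays within three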;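 also: channel opened by potassium depolarization with thallium stimulus after 20 min compound exposure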
hERG protect: shields human hERG channel from block by proarrhythmic agents | activation (rescue from dofetilide block), less the hit threshold, % at 10 µM | CHO-hERG, FluxOR thallium flux, dofetilide IC70 present | 0.51% of 310,000 active;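 active = activation above the mean of controls blocked by dofetilide plus 5 SD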;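 also: thallium influx through hERG after potassium depolarization seen as dye fluorescence rise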
KCNK9 inh: human KCNK9 channel inhibition | AID 488922 | HEK293 KCNK9, FluxOR thallium flux fluorescence; active compounds read low | B-score at 10 µM | 1.2% of 310,000 active;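 active = ratio B-score over 3 SD below the library mean, with starting fluorescence within 5 SD of its mean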;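 also: negative B-score means less thallium flux so channel inhibition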
KCNQ1 act: potentiates or activates the human KCNQ1 potassium channel | P51787 | CHO-K1 KCNQ1, thallium flux FluxOR fluorescence; active compounds read high | B-score at 10 µM | 0.35% of 310,000 active | AID 2648;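 active = fluorescence ratio B-score, a plate-corrected score, at least three library SD, with initial intensity B-score within 5 SD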
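Material: CHO-K1 cells stably expressing KCNQ1. Medium: assay buffer for compound exposure, DMSO matched across wells. Reagent: K+/Tl+ depolarizing stimulus. Compound dosing: single-concentration screen. Times: 37 °C overnight plating, 90-min dark dye load, 20-min compound pretreatment. Technique: FluxOR Tl+ flux fluorescence.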
KCNK3 block: human KCNK3 channel inhibition, primary screen | O14649 | CHO-KCNK3 thallium flux, FluxOR fluorescence; active compounds read low | B-score at 10 µM | 0.84% of 340,000 active | AID 602410;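 active = B-score under library mean minus 4 SD, starting fluorescence ratio at most library mean plus 5 SD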;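 also: more negative B-score means stronger inhibition of thallium flux through KCNK3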
Target sequence (O14649 whole entry, looked up): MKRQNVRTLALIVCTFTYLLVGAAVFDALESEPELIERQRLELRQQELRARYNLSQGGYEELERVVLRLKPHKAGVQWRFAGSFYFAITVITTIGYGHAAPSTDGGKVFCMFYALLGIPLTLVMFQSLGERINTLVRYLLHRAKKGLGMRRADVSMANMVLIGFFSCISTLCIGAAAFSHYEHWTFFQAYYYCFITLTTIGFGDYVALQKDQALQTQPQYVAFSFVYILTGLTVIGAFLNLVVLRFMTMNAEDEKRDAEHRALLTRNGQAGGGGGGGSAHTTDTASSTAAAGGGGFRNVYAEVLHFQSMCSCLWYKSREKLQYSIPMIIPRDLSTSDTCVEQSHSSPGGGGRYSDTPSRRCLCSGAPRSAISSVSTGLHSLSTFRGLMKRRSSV
* hit, by the source's call; i = inactive; . = no result shown; ! = not active in a repeat. Compounds with a hit are over-represented: about 3.1% of the library has one in this group of screens.

SMILES | KCNQ1 inh | hERG protect | KCNK9 inh | KCNQ1 act | KCNK3 block
NC(=NC(=O)c1cccc(C(F)(F)F)c1)c1ccc(C(F)(F)F)cn1 | i | -10 | -7* | i | i
COc1ccc(NS(=O)(=O)c2cc(NC(=O)c3ccc(=O)[nH]n3)ccc2C)cc1 | . | . | . | . | i
COc1ccc(Cl)cc1CN1CCN(c2nc(C)cc(C)c2C#N)CC1 | i | -12 | i | i | -9.6*
CCn1ncc(Cl)c1C(=O)NC(=S)Nc1ccccc1Br | i | 35* | i | 26* | i
COCCNC(=O)C(=O)N/N=C/c1ccc(C(=O)OC)cc1 | i | 14* | i | i | i
CC(=O)NC1=C(NC2CCS(=O)(=O)C2)C(=O)c2ccccc2C1=O (stereo unspecified) | i | 3 | i | 12* | i
Cc1ccc(NC(=O)C(Cc2ccccc2)n2cccc2)cc1 (stereo unspecified) | i | -10 | i | i | i
O=C(NCc1ccco1)C1CCCN(S(=O)(=O)c2ccc(Cl)cc2)C1 (stereo unspecified) | i | -3 | i | i | i
Cn1c(CNc2ccc(Cl)cc2)nc2ccccc21 | i | -10 | i | i | i
COc1ccc(N2CCN(c3cc(C)c4ccc(C)cc4n3)CC2)cc1 | i | -14 | i | i | i
O=C(NCc1ccc2c(c1)OCO2)c1ccc(CSCc2cccc(Cl)c2)o1 | i | -14 | -7.5* | i | i
O=C(c1cc2nc(-c3ccc(Cl)cc3)cc(C(F)(F)F)n2n1)N1CCOCC1 | i | 46* | i | i | i
CCCn1c(=O)c(C(=O)NCc2ccccc2)c(O)c2ccccc21 | i | -2 | i | i | i
Cc1ccc2c(c1)nc(NCCO)n2C | i | -1 | i | i | i
CC(=O)Nc1cccc(NC(=O)CS(=O)(=O)c2cn(CC(=O)N3CCCC3)c3ccccc23)c1 | i | -1 | i | i | i
CCc1ccc(NC(=O)C2=CC(c3ccc(OC)cc3)=NS(=O)(=O)N2C)cc1 | i | -11 | -7.6* | i | i
COc1ccc2[nH]c(=O)c(CN(Cc3ccco3)C(c3nnnn3Cc3ccccc3)C(C)C)cc2c1 (stereo unspecified) | 7* | -9 | i | i | i
Cc1cccc(C(=O)NNC(=O)c2c(-c3ccccc3Cl)noc2C)c1O | i | -14 | i | i | i
O=C(Nc1cccc([N+](=O)[O-])c1)NC1CCCCCCC1 | 7* | -18 | i | i | i
O=C(CSCc1ccccc1)NCCc1ccc(F)cc1 | i | -6 | i | i | i
N#Cc1ccc(C(=O)OCC(=O)N2CCCCCC2)cc1 | . | . | . | . | i
CCCn1c(N)c(C(=O)CSc2nc3ccccc3s2)c(=O)[nH]c1=O | i | 5.4* | i | i | i
NC(=O)COC(=O)c1c2c(nc3ccccc13)CCCC2 | i | -14 | i | i | i
Nn1c(SCC(=O)Nc2ccccc2)nnc1C1CCCCC1 | i | -7 | i | i | i
COC(=O)CCN(C(=O)c1ccc([N+](=O)[O-])cc1)c1ccccn1 | 11* | -9 | i | i | i
SMILES | KCNQ1 inh | hERG protect | KCNK9 inh | KCNQ1 act | KCNK3 block
Fc1ccc(CNC(=S)Nc2cccc(Cl)c2)cc1 | i | -18 | i | i | i
CC(C)Oc1cccc(C(=O)N2CCCC2)c1 | i | 19* | i | i | i
CC(/C=C1\SC(=S)N(CC(=O)O)C1=O)=C\c1ccccc1 | i | -5 | i | i | i
COC(=O)c1sccc1NC(=O)c1c(Cl)cccc1Cl | i | 4.7* | i | i | i
COc1ccc(NC(=O)CN2C(=O)NC3(CCCC3)C2=O)cc1OC | i | -5 | i | i | i
CCc1c(C)sc(NC(=O)c2cccs2)c1C(=O)OC(C)C | i | -10 | -6.6* | i | i
